Experiments:
DU-145 cells [1] = experiment: DU-145 viability; assay type: cell-based, human; conditions: 5 μM, vinblastine 0–5 nM, blue light, Figure 7C
In short: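 DU-145 cells (7000/well) were grown overnight, then given test compound (5 μM, 1% DMSO) in octuplicate for 1 h at 37 °C. Medium was replaced with vinblastine (5 nM; 2.5 or 5 nM in one set) or vehicle. Plates received blue LED light (460–470 nm, 20 min, 56 J/cm²) or were kept dark, then 72 h. MTT read at 570 nm, blank-normalized, as percent of vehicle control.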

DU-145 cells [2] = experiment: Chou–Talalay synergy determination with vinblastine; assay type: cell-based, human; conditions: light conditions
In short: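 DU-145 cells (7000/well, DMEM with 10% FBS and penicillin/streptomycin) were grown overnight (16 h, 37 °C, 5% CO₂). They were pretreated 1 h with test compound (10–1 μM) or vehicle (1% DMSO), then switched to vinblastine (10–0.5 nM) or vehicle, in quadruplicate. Blue light 460–470 nm for 20 min, then 72 h. MTT read at 570 nm, blank-subtracted, as percent effect. Chou–Talalay EC50 and CI computed per combination.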

[3] = in MeOH, used as standard; cited from earlier work

Compound	synergy with vinblastine (viability) (DU-145 cells [1])	synergism with vinblastine (Chou–Talalay) (DU-145 cells [2])	Quantum yield of singlet oxygen production (ΦΔ) [3]
[Ru(tpy)(Me2dppn)(py)](PF6)2 [Compound 27, reference compound]	does not	weaker synergism	
[Ru+2].c1ccc(-c2ccccn2)nc1.c1ccc(-c2ccccn2)nc1.c1ccc(-c2ccccn2)nc1 [[Ru(bpy)3]^2+]			0.81
